# Calls of active or inactive are those of the source. No cut-off for these calls is given here.
# Columns and labels:
# MDA-MB-435 = assay: Cytotoxicity against human MDA-MB-435 cells after 72 hrs by CellTiter96 AQueous one solution cell proliferation assay; type: functional, cell-based; conditions: MDA-MB-435, 72 h
# HT-29 = assay: Cytotoxicity against human HT-29 cells measured after 24 to 72 hrs by SRB assay; type: functional, cell-based
# Outline: (§1)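 Cells from ATCC: HT-29 in RPMI 1640 with 10% FBS and 1% P/S; OVCAR3 in RPMI 1640 with 20% FBS, 1% P/S and 10 µg/mL insulin. Both kept at 37°C in 5% CO₂ and passaged at most 20 times. Seeded at 2,500–5,000 cells/well, attached overnight, then treated 24, 48 or 72 h (DMSO final 0.25%). Fixed, SRB-stained protein read out; normalized to vehicle; IC₅₀ from dose-response curves.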
# MDA-MB-231 = assay: Cytotoxicity against human MDA-MB-231 cells after 72 hrs by CellTiter96 AQueous one solution cell proliferation assay; type: functional, cell-based; conditions: MDA-MB-231, 72 h
# OVCAR-3 = assay: Cytotoxicity against human OVCAR3 cells measured after 24 to 72 hrs by SRB assay; type: functional, cell-based; outline: as §1
# [1] = Resistance index, ratio of IC50 for human K/VP.5 cells to IC50 for human etoposide-sensitive K562 cells; type: functional
# Outline: (§2)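 K562 and etoposide-resistant K/VP.5 cells (~1/5 topo IIα level) in suspension at 7.5 × 10⁴ cells/ml exposed to DMSO vehicle or serial compound concentrations (final DMSO 0.5%), triplicate wells; 72 hr at 37°C, then MTS reagent 1 hr at 37°C, absorbance 490 nm. IC₅₀ from four-parameter logistic fit; relative resistance = IC₅₀ K/VP.5 ÷ IC₅₀ K562; n = separate-day repeats.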
# K562 = assay: Cytotoxicity against human etoposide-sensitive K562 cells after 72 hrs by CellTiter96 AQueous one solution cell proliferation assay; type: functional, cell-based; conditions: K562, 72 h; outline: as §2
# [2] = Cytotoxicity against human K/VP.5 cells after 72 hrs by CellTiter96 AQueous one solution cell proliferation assay; type: functional, cell-based; conditions: K/VP.5, 72 h; outline: as §2
# [3] = biological target: DNA topoisomerase 2-alpha (Homo sapiens) (UniProt P11388); assay: Inhibition of full-length recombinant human topoisomerase-2alpha expressed in yeast expression system assessed as reduction in enzyme-mediated supercoiled pBR322 DNA relaxation at 50 to 100 uM measured after 15 mins by ethidium bromide staining based agarose gel electrophoresis
# DNA topoisomerase 2-alpha (Homo sapiens), sequence (P11388 whole entry): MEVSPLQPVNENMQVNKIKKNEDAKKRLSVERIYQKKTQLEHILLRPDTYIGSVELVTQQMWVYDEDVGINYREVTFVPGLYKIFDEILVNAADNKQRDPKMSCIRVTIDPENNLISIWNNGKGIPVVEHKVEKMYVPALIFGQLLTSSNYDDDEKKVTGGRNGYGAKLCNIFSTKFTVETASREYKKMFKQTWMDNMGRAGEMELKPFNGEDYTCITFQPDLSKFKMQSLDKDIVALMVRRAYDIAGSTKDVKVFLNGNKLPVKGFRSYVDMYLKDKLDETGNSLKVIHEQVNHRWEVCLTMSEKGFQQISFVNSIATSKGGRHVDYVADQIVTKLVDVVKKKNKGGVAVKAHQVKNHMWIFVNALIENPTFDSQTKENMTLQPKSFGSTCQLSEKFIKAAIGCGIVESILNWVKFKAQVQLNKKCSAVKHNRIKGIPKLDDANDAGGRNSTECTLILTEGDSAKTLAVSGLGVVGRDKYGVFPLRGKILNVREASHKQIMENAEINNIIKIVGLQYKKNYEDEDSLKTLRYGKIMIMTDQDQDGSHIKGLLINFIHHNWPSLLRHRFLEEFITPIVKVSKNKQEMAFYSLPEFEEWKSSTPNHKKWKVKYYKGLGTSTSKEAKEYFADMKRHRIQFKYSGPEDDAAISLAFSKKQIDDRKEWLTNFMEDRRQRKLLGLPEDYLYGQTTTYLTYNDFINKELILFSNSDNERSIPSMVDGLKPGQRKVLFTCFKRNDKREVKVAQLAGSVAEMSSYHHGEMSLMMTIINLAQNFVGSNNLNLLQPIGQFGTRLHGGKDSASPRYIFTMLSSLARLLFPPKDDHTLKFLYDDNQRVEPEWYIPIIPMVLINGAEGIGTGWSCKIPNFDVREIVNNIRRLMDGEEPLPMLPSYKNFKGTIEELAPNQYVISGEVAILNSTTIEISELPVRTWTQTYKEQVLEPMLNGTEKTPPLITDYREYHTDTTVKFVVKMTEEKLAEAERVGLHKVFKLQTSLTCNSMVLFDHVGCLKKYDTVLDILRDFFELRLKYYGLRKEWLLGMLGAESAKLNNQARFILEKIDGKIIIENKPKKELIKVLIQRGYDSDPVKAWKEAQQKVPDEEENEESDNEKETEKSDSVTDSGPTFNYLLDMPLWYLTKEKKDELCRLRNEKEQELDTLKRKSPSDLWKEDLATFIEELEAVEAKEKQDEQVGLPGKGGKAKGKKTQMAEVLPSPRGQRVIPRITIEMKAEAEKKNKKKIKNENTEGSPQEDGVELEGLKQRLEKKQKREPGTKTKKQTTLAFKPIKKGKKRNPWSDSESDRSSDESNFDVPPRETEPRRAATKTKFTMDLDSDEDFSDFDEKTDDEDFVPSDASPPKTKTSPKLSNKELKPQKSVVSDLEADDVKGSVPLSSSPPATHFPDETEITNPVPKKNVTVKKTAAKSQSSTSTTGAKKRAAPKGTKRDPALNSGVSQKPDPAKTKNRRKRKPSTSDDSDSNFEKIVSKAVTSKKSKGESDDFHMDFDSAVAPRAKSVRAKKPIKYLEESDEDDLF
# Outline: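 Topo IIα (125 ng) with 150 ng negatively supercoiled pBR322 and 1 mM ATP in 10 mM Tris-HCl pH 8.0, 50 mM KCl, 50 mM NaCl, 0.1 mM EDTA, 5 mM MgCl₂, 2.5% glycerol, drug in DMSO; started with enzyme, 15 min at 37°C, SDS/EDTA stop. Products resolved on 1% TBE agarose, ethidium bromide stained, imaged under UV.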
# [4] = Selectivity ratio of IC50 for human OVCAR3 cells to IC50 for human HT-29 cells; type: functional
# [5] = biological target: DNA topoisomerase 2-alpha (Homo sapiens) (UniProt P11388); conditions: 100 uM
inhibition [5],Compound,IC50 (MDA-MB-435) [nM],IC50 (HT-29) [nM],IC50 (MDA-MB-231) [nM],IC50 (OVCAR-3) [nM],Ratio IC50 [1],IC50 (K562) [nM],IC50 [2] [nM],inhibition [3],Ratio IC50 [4]
,COc1cc2c(O[C@H]3OC[C@@H](OC(C)=O)[C@@H](OC(C)=O)[C@@H]3OC(C)=O)c3c(c(-c4ccc5c(c4)OCO5)c2cc1OC)C(=O)OC3,500,46,2200,370,,,,,
,COc1cc2c(O[C@@H]3OC[C@H](OC)[C@H](OC)[C@H]3OC)c3c(c(-c4ccc5c(c4)OCO5)c2cc1OC)C(=O)OC3,140,130,650,810,1.02,1260,1280,inactive,
,COc1cc2c(O[C@@H]3OC[C@H](OC(C)=O)[C@H](OC(C)=O)[C@H]3OC(C)=O)c3c(c(-c4ccc5c(c4)OCO5)c2cc1OC)COC3,,1400,,> 10000,,,,,
,COc1cc2c(O[C@@H]3OC[C@@H](OC)[C@H](OC)[C@H]3OC)c3c(c(-c4ccc5c(c4)OCO5)c2cc1OC)C(=O)OC3,,18,,7600,0.91,470,430,Active,>400
,COc1cc2c(O[C@@H]3OC[C@H](OC(C)=O)[C@H](OC(C)=O)[C@H]3OC(C)=O)c3c(c(-c4ccc5c(c4)OCO5)c2cc1OC)C(=O)OC3,140,140,1000,290,1.08,850,920,Active,
Active,COc1cc([C@@H]2c3cc4c(cc3[C@@H](O[C@@H]3O[C@@H]5CO[C@@H](C)O[C@H]5[C@H](O)[C@H]3O)[C@H]3COC(=O)[C@H]23)OCO4)cc(OC)c1O [ETOPOSIDE],,15000,,2900,28.98,1220,35400,,
,COc1cc2c(O[C@@H]3OC[C@@H](O)[C@H](O)[C@H]3O)c3c(c(-c4ccc5c(c4)OCO5)c2cc1OC)C(=O)OC3,,1400,,690,,,,,
,COc1cc2c(O)c3c(c(-c4ccc5c(c4)OCO5)c2cc1OC)C(=O)OC3 [DIPHYLLIN],,,,,0.97,2380,2310,,
,COc1cc2c(O[C@@H]3OC[C@H](O)[C@H](O)[C@H]3O)c3c(c(-c4ccc5c(c4)OCO5)c2cc1OC)C(=O)OC3 [ACUTISSIMALIGNAN A],,,,4800,,,,,
,COc1cc2c(O[C@@H]3OC[C@@H](OC(C)=O)[C@H](OC(C)=O)[C@H]3OC(C)=O)c3c(c(-c4ccc5c(c4)OCO5)c2cc1OC)C(=O)OC3,230,160,5100,570,,,,,
,COCc1c(C(=O)OC)c(-c2ccc3c(c2)OCO3)c2cc(OC)c(OC)cc2c1O[C@@H]1OC[C@@H](OC)[C@H](OC)[C@H]1OC,,1700,,450,,,,,
,COc1cc2c(O[C@@H]3OC[C@H](OC(C)=O)[C@H](OC(C)=O)[C@H]3OC(C)=O)c3c(c(-c4ccc5c(c4)OCO5)c2cc1OC)COC3=O,,470,,> 10000,,,,,
,CC(=O)O[C@H]1C(=O)[C@@]2(C)[C@H]([C@H](OC(=O)c3ccccc3)[C@]3(O)C[C@H](OC(=O)[C@H](O)[C@@H](NC(=O)c4ccccc4)c4ccccc4)C(C)=C1C3(C)C)[C@]1(OC(C)=O)CO[C@@H]1C[C@@H]2O [PACLITAXEL],,11,,11,,,,,
,CCOC(=O)c1c(C(=O)OCC)c(-c2ccc3c(c2)OCO3)c2cc(OC)c(OC)cc2c1O[C@@H]1OC[C@H](OC(C)=O)[C@H](OC(C)=O)[C@H]1OC(C)=O,,> 10000,,> 10000,,,,,
,COc1cc2c(O[C@@H]3O[C@H](COC(C)=O)[C@@H](O[C@@H]4O[C@H](COC(C)=O)[C@H](OC(C)=O)[C@H](OC(C)=O)[C@H]4OC(C)=O)[C@H](OC(C)=O)[C@H]3OC(C)=O)c3c(c(-c4ccc5c(c4)OCO5)c2cc1OC)C(=O)OC3,> 10000,2000,> 10000,> 10000,,,,,

# — ChEMBL document CHEMBL4219229, “Synthesis and antiproliferative activity of derivatives of the phyllanthusmin class of arylnaphthalene lignan lactones” (Bioorg Med Chem, 2018)
